According to ChEMBL document CHEMBL1125497, “Synthesis and anticonvulsant activity of enaminones” (J Med Chem, 1992):

What was measured:
[1] = Antiepileptic activity in male CF1 mice 30 min after administration measured in subcutaneous pentylenetetrazole (scMet) test at a dose of 300 mg/kg (no. of animals treated /protected); activity value is 0/1; format: functional, Mus musculus
[2] = Antiepileptic activity in male CF1 mice 30 min after administration measured in maximum electroshock seizure(MES) test at a dose of 300 mg/kg (no. of animals treated /protected); activity value is 0/1; format: functional, Mus musculus
[3] = Antiepileptic activity in male CF1 mice 4 hr after administration measured in maximum electroshock seizure(MES) test at a dose of 300 mg/kg (no. of animals treated /protected); activity value is 1/1; format: functional, Mus musculus
[4] = Antiepileptic activity in male CF1 mice 4 hr after administration measured in neurological toxicity (Tox) test at a dose of 300 mg/kg (no. of animals treated /protected); activity value is 0/2; format: functional, Mus musculus
[5] = Antiepileptic activity in male CF1 mice 4 hr after administration measured in subcutaneous pentylenetetrazole (scMet) test at a dose of 300 mg/kg (no. of animals treated /protected); activity value is 0/1; format: functional, Mus musculus
[6] = Dose at which anticonvulsant activity was observed in mice; format: functional, Mus musculus
[7] = Antiepileptic activity in male CF1 mice 30 min after administration measured in neurological toxicity (Tox) test at a dose of 300 mg/kg (no. of animals treated /protected); activity value is 0/4; format: functional, Mus musculus
[8] = Antiepileptic activity in male CF1 mice 4 hr after administration measured in subcutaneous pentylenetetrazole (scMet) test at a dose of 300 mg/kg; activity value is 0/1; format: functional, Mus musculus
[9] = Time of peak anticonvulsant effect in CF1 mice; format: functional, Mus musculus
Method in brief: (§1)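 Male CF1 mice (ca. 24–34 g), compound in 0.5% methylcellulose suspension given ip or po; time (h) at which MES protection (against tonic hind limb extension) peaked was recorded and used for ED50 determination.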

[10] = Time of peak neurotoxic effect in CF1 mice; format: ADME; details: mouse, in vivo
Method in brief: (§2)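 Male CF1 mice (ca. 24–34 g), compound ip in 0.5% methylcellulose suspension; neurological deficit assessed by rotorod test, time (h) of peak neurotoxic effect recorded for TD50 determination.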

[11] = tested on: Rattus norvegicus; assay: Dose reducing the seizure severity in rat cornea 0.5 hr after peroral administration.; format: functional; details: po
Method in brief: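 Sprague-Dawley rats (85–95 g initial) were kindled with 4 s, 8 mA corneal stimulations (butacaine anesthesia) to 10 consecutive stage 5 seizures. After a vehicle shock and a 2-day shock-free period, test drug was given ip or po and a single shock applied at time of peak effect. Seizures were scored on a modified Racine 0–5 scale. ED50 is the dose reducing severity by 50% (Litchfield–Wilcoxon).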

[12] = Oral dose producing neurotoxic effects in 50% of rats; format: ADME, organism-based; details: rat, in vivo
Method in brief: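 Phase VI screen in male Sprague-Dawley rats dosed orally. MES protection and rotorod toxicity were scored as animals responding over animals tested at 0.25, 0.5, 1, 2 and 4 h.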

[13] = tested on: Rattus norvegicus; assay: Dose reducing the seizure severity in rat cornea 1 hr after peroral administration; format: functional; details: po
Method in brief: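 Same corneal-kindled Sprague-Dawley rat procedure with the drug given po. Vehicles: 0.5% methylcellulose, 0.9% NaCl or corn oil. Single shock at the time of peak effect, scored on the modified Racine scale. ED50 by Litchfield-Wilcoxon, taken as the dose that reduced seizure severity by 50%.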

[14] = Anticonvulsant activity administered intraperitoneally in CF1 mice is the ability to protect the mice from MES(maximal electroshock seizure).; format: functional; details: Mus musculus, ip
[15] = Dose elevating electroshock induced seizure by 20% in CF1 mice after ip administration.; format: functional, Mus musculus
Method in brief: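 In CF1 male mice (ca. 24–34 g), compound was given ip in 0.5% methylcellulose. The current giving hind limb extension in 50% of mice was found by the up-and-down method, with 15–25 mice per group and a vehicle control group run with each experimental group. At least three doses were tested. The dose raising threshold current by 20% was taken from a plot of dose against % threshold increase.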

[16] = Dose protecting 50% of the mice from tonic hind limb extension at the time of […] after ip administration.; format: functional; details: Mus musculus, Hindlimb
Method in brief: (§3)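 Phase II quantification in CF1 male mice (ca. 24–34 g), dosing ip or po in 0.5% methylcellulose suspension. ED50 is protection from tonic hind limb extension in MES. TD50 is rotorod neurotoxicity. Both were read at time of peak effect and derived by Litchfield–Wilcoxon with 95% confidence limits.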

[17] = Dose showing neurotoxicity in 50% of the at the time of peak neurotoxic effect in CF1 MICE after ip administration.; format: toxicity, organism-based; details: CF1, mouse, in vivo
Method in brief: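 CF1 male mice (ca. 24–34 g), dosed ip in 0.5% methylcellulose suspension. Neurotoxicity measured by the rotorod test at the time of peak neurotoxic effect. TD50 and confidence limits by the Litchfield-Wilcoxon method.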

[18] = Time of peak anticonvulsant effect in CF1 MICE after ip administration.; format: functional, Mus musculus; method in brief: as §1
[19] = Time of peak neurotoxic effect in CF1 MICE after ip administration.; format: ADME, organism-based; details: mouse, in vivo; method in brief: as §2
[20] = tested on: Rattus norvegicus; assay: Average seizure score for the rat cornea 0.5 hr after intraperitoneal administration of 15 mg/Kg of compound; format: functional
Method in brief: (§4)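 Sprague-Dawley rats (85–95 g initial weight) kindled by corneal stimulation (4 s, 8 mA) twice daily for 5 to 6 days, then once daily until 10 consecutive stage 5 seizures. Butacaine sulfate 1% applied to the cornea as a topical anaesthetic. After a vehicle shock and a 2-day shock-free period, drug given ip, then a single shock at the time of peak effect. Scored on the modified Racine scale (0–5).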

[21] = tested on: Rattus norvegicus; assay: Average seizure score for the rat cornea 0.5 hr after intraperitoneal administration of 20 mg/Kg of compound; format: functional; method in brief: as §4
[22] = tested on: Rattus norvegicus; assay: Average seizure score for the rat cornea 0.5 hr after intraperitoneal administration of 0 mg/Kg of compound; format: functional; method in brief: as §4
[23] = tested on: Rattus norvegicus; assay: Average seizure score for the rat cornea 0.5 hr after intraperitoneal administration of 30 mg/Kg of compound; format: functional; method in brief: as §4
[24] = tested on: Rattus norvegicus; assay: Intraperitoneal dose (0 mg/Kg) reducing rat corneal kindling 0.5 hr after administration.; format: functional; method in brief: as §4
[25] = tested on: Rattus norvegicus; assay: Intraperitoneal dose (15 mg/Kg) reducing rat corneal kindling 0.5 hr after administration.; format: functional; method in brief: as §4
[26] = tested on: Rattus norvegicus; assay: Intraperitoneal dose (20 mg/Kg) reducing rat corneal kindling 0.5 hr after administration.; format: functional; method in brief: as §4
[27] = tested on: Rattus norvegicus; assay: Intraperitoneal dose (25 mg/Kg) reducing rat corneal kindling 0.5 hr after administration.; format: functional; method in brief: as §4
[28] = tested on: Rattus norvegicus; assay: Intraperitoneal dose (30 mg/Kg) reducing rat corneal kindling 0.5 hr after administration.; format: functional; method in brief: as §4
[29] = (§5) Dose producing neurotoxic effects in 50% of the CF1 mice after intraperitoneal administration.; format: ADME; details: CF1, mouse, in vivo, ip; method in brief: as §3
[30] = Antiepileptic activity in male CF1 mice 4 hr after administration measured in maximum electroshock seizure(MES) test at a dose of 300 mg/kg (no. of animals treated /protected); activity value is 0/1; format: functional, Mus musculus
[31] = Antiepileptic activity in male CF1 mice 30 min after administration measured in maximum electroshock seizure(MES) test at a dose of 300 mg/kg (no. of animals treated /protected); activity value is 1/1; format: functional, Mus musculus
[32] = Antiepileptic activity in male CF1 mice 30 min after administration measured in neurological toxicity (Tox) test at a dose of 300 mg/kg (no. of animals treated /protected); activity value is 1/4; format: functional, Mus musculus
[33] = Protective index was measured as TD50/ED50; format: ADME; details: read-out: PI
[34] = Antiepileptic activity in male CF1 mice 30 min after administration measured in subcutaneous pentylenetetrazole (scMet) test at a dose of 100 mg/kg (no. of animals treated /protected); activity value is 0/1; format: functional, Mus musculus
[35] = Antiepileptic activity in male CF1 mice 4 hr after administration measured in maximum electroshock seizure(MES) test at a dose of 100 mg/kg (no. of animals treated /protected); activity value is 0/3; format: functional, Mus musculus
[36] = Antiepileptic activity in male CF1 mice 30 min after administration measured in maximum electroshock seizure(MES) test at a dose of 100 mg/kg (no. of animals treated /protected); activity value is 2/3; format: functional, Mus musculus
[37] = Antiepileptic activity in male CF1 mice 30 min after administration measured in neurological toxicity (Tox) test at a dose of 100 mg/kg (no. of animals treated /protected); activity value is 0/8; format: functional, Mus musculus
[38] = Antiepileptic activity in male CF1 mice 4 hr after administration measured in neurological toxicity (Tox) test at a dose of 100 mg/kg (no. of animals treated /protected); activity value is 0/4; format: functional, Mus musculus
[39] = Antiepileptic activity in male CF1 mice 4 hr after administration measured in subcutaneous pentylenetetrazole (scMet) test at a dose of 100 mg/kg; activity value is 0/1; format: functional, Mus musculus
[40] = Antiepileptic activity in male CF1 mice 30 min after administration measured in maximum electroshock seizure(MES) test at a dose of 100 mg/kg (no. of animals treated /protected); activity value is 1/3; format: functional, Mus musculus
[41] = Antiepileptic activity in male CF1 mice 4 hr after administration measured in subcutaneous pentylenetetrazole (scMet) test at a dose of 100 mg/kg (no. of animals treated /protected); activity value is 0/1; format: functional, Mus musculus
[42] = as §5; format: functional; details: Mus musculus, ip; read-out: ED50 (the source's name); method in brief: as §3

Row | SMILES | Activity [1] | Activity [4] | Activity [5] | Dose [6] | Activity [7] | TPE [9] | TPE [10] | Activity [30] | Activity [31] | Activity [34] | Activity [35] | Activity [37] | Activity [38] | further results
1 | CC1CC(NCCc2ccccc2)=CC(=O)C1C(=O)NCCc1ccccc1 (stereo not given) | 0 | 0 | 0 | >100 mg/kg | 0 |  |  |  |  |  |  |  |  | Activity [2]: 0; Activity [3]: 1
2 | COC(=O)C1C(=O)C=C(NNc2ccccc2)CC1C (stereo not given) | 0 | 0 |  | >100 mg/kg | 0 |  |  |  |  |  |  |  |  | Activity [2]: 0; Activity [3]: 1; Activity [8]: 0
3 | O=C1NC(=O)C(c2ccccc2)(c2ccccc2)N1 [PHENYTOIN] |  |  |  |  |  | 2 | 2 |  |  |  |  |  |  | ED50 [11]: > 100 mg/kg; TD50 [12]: > 3000 mg/kg
4 | O=C1CN=C(c2ccccc2Cl)c2cc([N+](=O)[O-])ccc2N1 [CLONAZEPAM] |  |  |  |  |  |  |  |  |  |  |  |  |  | ED50 [13]: 0.7 mg/kg
5 | NC(=O)N1c2ccccc2C=Cc2ccccc21 [CARBAMAZEPINE] |  |  |  |  |  | 0.25 | 0.25 |  |  |  |  |  |  | ED50 [14]: 8.8 mg/kg
6 | CCC1(c2ccccc2)C(=O)NC(=O)NC1=O [PHENOBARBITAL] |  |  |  |  |  |  |  |  |  |  |  |  |  | Dose [15]: 3 mg/kg; ED50 [16]: 18 mg/kg; TD50 [17]: 92 mg/kg; TPE [18]: 1; TPE [19]: 1; Average seizure score [20]: 2.7; Average seizure score [21]: 1.7; Average seizure score [22]: 5; Average seizure score [23]: 1.3; Reduction [24]: 0%; Reduction [25]: 47%; Reduction [26]: 68%; Reduction [27]: 70%; Reduction [28]: 74%
7 | COC(=O)C1C(O)=C/C(=N\Cc2ccccc2)CC1(C)C (stereo not given) | 0 | 0 | 0 | >100 mg/kg |  | 0.5 | 1 | 0 | 1 |  |  |  |  | ED50 [14]: 132 mg/kg; TD50 [29]: > 500 mg/kg; Activity [32]: 1; selectivity ratio [33]: 3.8
8 | CCc1ccc(NC2=CC(=O)C(C(=O)OC)C(C)C2)cc1 (stereo not given) |  |  |  | <=100 mg kg-1 |  |  |  |  |  | 0 | 0 | 0 | 0 | Activity [36]: 2; Activity [39]: 0
9 | COC(=O)C1C(=O)C=C(Nc2cc(OC)ccc2OC)CC1C (stereo not given) | 0 | 0 | 0 | <=100 mg kg-1 | 0 |  |  | 0 | 1 | 0 | 0 | 0 | 0 | Activity [40]: 1; Activity [41]: 0
10 | CC1(C)CC(O)=C/C(=N\c2ccccc2)C1 | 0 | 0 | 0 | <=100 mg kg-1 | 0 | 0.5 | 0.5 | 0 | 1 | 0 | 0 | 0 | 0 | ED50 [14]: 109 mg/kg; TD50 [42]: 233 mg/kg; Activity [36]: 2; Activity [41]: 0; selectivity ratio [33]: 2.1; TD50 [12]: > 250 mg/kg
11 | COC(=O)C1C(O)=C/C(=N\CCc2ccccc2)CC1(C)C (stereo not given) | 0 | 0 | 0 | <=100 mg kg-1 |  |  |  | 0 | 1 | 0 | 0 | 0 | 0 | Activity [40]: 1; Activity [41]: 0; Activity [32]: 1
